The text below walks through data of ChEMBL document CHEMBL3124934, “Identification of a methoxynaphthalene scaffold as a core replacement in quinolizidinone amide M(1) positive allosteric modulators” (Bioorg Med Chem Lett, 2014).

Data set [1] deals with T1, Muscarinic acetylcholine receptor M1 (Homo sapiens) (UniProt P11229).
T1 sequence (whole entry): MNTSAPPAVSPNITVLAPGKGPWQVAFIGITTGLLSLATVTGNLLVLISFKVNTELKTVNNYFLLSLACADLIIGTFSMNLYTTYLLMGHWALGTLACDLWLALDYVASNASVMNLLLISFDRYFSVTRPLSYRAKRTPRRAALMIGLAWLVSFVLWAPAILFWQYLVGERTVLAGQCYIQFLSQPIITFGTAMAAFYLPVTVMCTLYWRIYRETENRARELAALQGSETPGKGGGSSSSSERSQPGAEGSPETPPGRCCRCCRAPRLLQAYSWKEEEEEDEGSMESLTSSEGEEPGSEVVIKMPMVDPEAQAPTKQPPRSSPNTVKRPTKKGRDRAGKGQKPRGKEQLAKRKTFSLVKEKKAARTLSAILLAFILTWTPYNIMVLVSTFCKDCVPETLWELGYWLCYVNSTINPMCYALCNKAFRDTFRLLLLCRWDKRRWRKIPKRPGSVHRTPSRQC
Kind of data set: Positive allosteric modulation of human muscarinic M1 receptor expressed CHO cells assessed as intrinsic potency of acetylcholine-induced calcium mobilization by FLIPR assay relative to control. In kind it is functional, cell-based. The method in brief:
(§1)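 Human M1 receptor expressed in CHO cells, with calcium mobilization read by FLIPR. Inflection point (IP, nM) and % max response are taken as the numerical average of at least two experiments. Interassay variability was ±30% for IP unless noted otherwise.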
A general note: Calcium flux is commonly read through the fluorescence of an indicator in the cells.

For data set [2], the target named is T1, Muscarinic acetylcholine receptor M1 (Homo sapiens). The experiment in a line: Positive allosteric modulation of human muscarinic M1 receptor expressed CHO cells assessed as intrinsic potency of acetylcholine-induced calcium mobilization by FLIPR assay. In kind it is functional, cell-based. Summed up:
as §1

A short description of data set [3]: Apparent permeability of the compound. In kind it is physicochemical. To be noted: not told.
For data set [4], the target named is Multidrug resistance protein 1a (Rattus norvegicus, UniProt Q6PSM0). The experiment in a line: Activity at rat MDR1a assessed as ratio of permeability from basolateral to apical side over permeability from apical to basolateral side by cell based assay.
The target of data set [5] is ATP-dependent translocase ABCB1 (Homo sapiens, UniProt P08183). The experiment in a line: Activity at human MDR1 assessed as ratio of permeability from basolateral to apical side over permeability from apical to basolateral side by cell based assay.
Data set [6] concerns the target T1, Muscarinic acetylcholine receptor M1 (Homo sapiens). The experiment in a line: Positive allosteric modulation of human muscarinic M1 receptor expressed CHO cells assessed as intrinsic potency of acetylcholine-induced calcium mobilization by FLIPR assay relative to acetylcholine. In kind it is functional, cell-based. Summed up:
as §1

Data set [7] in a line: Plasma protein binding in rat plasma. It is filed as ADME, cell-free. To be noted: read-out: PPB (converted).
Data set [8] is described as follows: Ratio of drug level in cerebrospinal fluid in Sprague-Dawley rat at 10 mg/kg, po to unbound fraction in rat plasma. In kind it is ADME, organism-based, CSF/Plasma. Also noted: dose 10 mg/kg, route oral. To be noted: in vivo.
Data set [9] in a line: Ratio of drug level in brain to plasma in Sprague-Dawley rat at 10 mg/kg, po. To be noted: read-out: BPR. Also noted: dose 10 mg/kg, route oral. It is filed as ADME, organism-based.
In the next data set the test system is Cerebrospinal fluid. The experiment in a line: Drug level in Sprague-Dawley rat cerebrospinal fluid at 10 mg/kg, po. Further: time not given here. To be noted: in vivo, read-out: Drug uptake. In kind it is ADME, organism-based. Also on record: dose 10 mg/kg, route oral.
The subject of a further data set is Brain. The experiment in a line: Drug level in Sprague-Dawley rat brain at 10 mg/kg, po. Further: time not given here. It is filed as ADME, organism-based. Also on record: dose 10 mg/kg, route oral. To be noted: in vivo, read-out: Drug uptake.
The next data set has as its system Plasma. Kind of data set: Plasma concentration in Sprague-Dawley rat at 10 mg/kg, po. Further: time not given here. It is filed as ADME, organism-based. Also on record: dose 10 mg/kg, route oral. To be noted: in vivo.

Multidrug resistance protein 1a, sequence (Q6PSM0 whole entry): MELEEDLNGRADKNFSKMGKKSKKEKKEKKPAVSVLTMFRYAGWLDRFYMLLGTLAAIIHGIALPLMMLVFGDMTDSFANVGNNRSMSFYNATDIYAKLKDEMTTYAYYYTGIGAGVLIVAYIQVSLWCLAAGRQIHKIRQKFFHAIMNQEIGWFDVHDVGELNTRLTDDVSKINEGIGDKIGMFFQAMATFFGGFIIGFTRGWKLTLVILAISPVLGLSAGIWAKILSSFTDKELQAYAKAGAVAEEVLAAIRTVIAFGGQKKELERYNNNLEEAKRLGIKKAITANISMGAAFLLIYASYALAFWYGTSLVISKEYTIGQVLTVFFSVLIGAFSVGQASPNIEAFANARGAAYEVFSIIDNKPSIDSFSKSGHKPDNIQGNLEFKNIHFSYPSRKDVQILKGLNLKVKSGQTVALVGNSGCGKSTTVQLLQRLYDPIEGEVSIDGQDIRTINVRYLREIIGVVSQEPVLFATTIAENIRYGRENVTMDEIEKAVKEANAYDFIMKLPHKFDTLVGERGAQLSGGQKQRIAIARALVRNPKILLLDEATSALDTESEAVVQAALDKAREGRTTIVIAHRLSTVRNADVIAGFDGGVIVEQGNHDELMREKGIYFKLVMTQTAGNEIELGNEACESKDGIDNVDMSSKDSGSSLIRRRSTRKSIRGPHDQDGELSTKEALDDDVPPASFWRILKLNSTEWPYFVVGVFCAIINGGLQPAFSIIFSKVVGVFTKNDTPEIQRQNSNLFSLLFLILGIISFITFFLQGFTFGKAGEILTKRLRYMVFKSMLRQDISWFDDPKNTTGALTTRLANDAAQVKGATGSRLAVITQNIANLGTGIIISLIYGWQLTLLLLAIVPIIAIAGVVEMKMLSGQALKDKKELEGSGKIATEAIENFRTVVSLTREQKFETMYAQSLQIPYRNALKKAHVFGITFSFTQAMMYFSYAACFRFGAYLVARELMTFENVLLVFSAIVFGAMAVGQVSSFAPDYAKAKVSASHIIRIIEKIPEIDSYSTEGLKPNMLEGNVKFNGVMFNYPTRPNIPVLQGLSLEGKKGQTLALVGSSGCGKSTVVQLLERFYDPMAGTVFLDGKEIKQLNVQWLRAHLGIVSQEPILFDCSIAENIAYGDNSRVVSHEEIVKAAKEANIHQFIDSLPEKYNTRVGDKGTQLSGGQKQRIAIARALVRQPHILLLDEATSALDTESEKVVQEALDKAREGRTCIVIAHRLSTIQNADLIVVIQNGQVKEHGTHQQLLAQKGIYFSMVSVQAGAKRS
ATP-dependent translocase ABCB1, sequence (P08183 whole entry): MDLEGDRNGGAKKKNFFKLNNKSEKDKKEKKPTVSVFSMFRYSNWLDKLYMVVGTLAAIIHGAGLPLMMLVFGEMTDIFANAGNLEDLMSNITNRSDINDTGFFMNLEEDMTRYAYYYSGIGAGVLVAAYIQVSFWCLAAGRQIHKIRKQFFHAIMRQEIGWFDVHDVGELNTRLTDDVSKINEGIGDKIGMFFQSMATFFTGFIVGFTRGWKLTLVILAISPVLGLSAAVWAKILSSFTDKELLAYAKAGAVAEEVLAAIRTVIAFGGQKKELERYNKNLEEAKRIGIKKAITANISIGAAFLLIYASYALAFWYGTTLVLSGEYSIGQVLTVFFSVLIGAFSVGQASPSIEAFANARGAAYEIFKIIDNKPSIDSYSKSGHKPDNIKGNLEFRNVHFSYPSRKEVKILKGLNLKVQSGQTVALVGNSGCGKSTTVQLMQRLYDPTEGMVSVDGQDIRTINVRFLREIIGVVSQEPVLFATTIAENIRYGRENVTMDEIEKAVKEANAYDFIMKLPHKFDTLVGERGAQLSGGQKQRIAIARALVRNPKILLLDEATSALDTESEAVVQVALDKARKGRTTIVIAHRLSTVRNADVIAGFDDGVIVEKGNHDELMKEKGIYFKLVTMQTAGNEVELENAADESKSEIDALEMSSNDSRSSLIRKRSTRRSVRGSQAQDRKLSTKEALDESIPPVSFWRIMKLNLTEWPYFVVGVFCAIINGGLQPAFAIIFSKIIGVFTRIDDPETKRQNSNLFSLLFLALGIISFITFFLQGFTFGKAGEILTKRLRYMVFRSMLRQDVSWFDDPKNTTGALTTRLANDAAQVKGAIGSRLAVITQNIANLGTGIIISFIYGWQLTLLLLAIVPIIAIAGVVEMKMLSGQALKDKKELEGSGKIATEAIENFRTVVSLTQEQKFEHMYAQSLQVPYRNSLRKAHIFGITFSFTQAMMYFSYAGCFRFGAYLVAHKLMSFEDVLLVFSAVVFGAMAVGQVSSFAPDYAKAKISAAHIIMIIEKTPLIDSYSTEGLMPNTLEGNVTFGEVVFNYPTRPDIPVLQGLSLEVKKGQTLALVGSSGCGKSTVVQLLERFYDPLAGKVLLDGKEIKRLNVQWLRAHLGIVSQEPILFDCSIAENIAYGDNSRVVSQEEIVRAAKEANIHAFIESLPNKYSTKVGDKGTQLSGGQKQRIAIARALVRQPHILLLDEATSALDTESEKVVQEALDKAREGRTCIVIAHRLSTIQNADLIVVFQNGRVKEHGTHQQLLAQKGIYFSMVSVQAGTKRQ

As to `COc1ccc(Cc2cc(C(=O)N[C@H]3CCCC[C@@H]3O)c(OC)c3ccccc23)cn1`, the %max in data set [1] was 85%. Further, the Activity in data set [2] stood at 140 nM.

On to `COc1c(C(=O)N[C@H]2CCCC[C@@H]2O)cc(CN2CCN(c3cc4ccccc4cn3)CC2)c2ccccc12`, for which the %max in data set [1] came out at 57%. In addition, the Activity in data set [2] was found to be 4000 nM.

Regarding `C=Cc1ccc(Cc2cc(C(=O)N[C@H]3CCCC[C@@H]3O)c(OC)c3ccccc23)cn1`, the %max in data set [1] is 88%. Also, in data set [2], the Activity is 74 nM.

On to `COc1c(C(=O)N[C@H]2CCCC[C@@H]2O)cc(CN2CCC(C#N)(c3ccccn3)CC2)c2ccccc12`, for which, in data set [3], the apparent permeability coefficient (Papp) turned out to be 31 ×10⁻⁶ cm/s. In [1], the %max stood at 62%. Besides, in data set [2], the Activity was determined as 303 nM. Besides, the values for the Ratio in [4] and in [5] were 2.3 and 1.7, respectively.

For `COc1c(C(=O)N[C@H]2CCCC[C@@H]2O)cc(Cc2ccc(C)nc2)c2ccccc12`, the fold change (FC) in [6] stood at 100. Besides, in [7], the fraction unbound was 0.016. Besides, the Ratio in data set [8] stood at 0.9; in [4], 2.1; in [5], 1.6. For the same compound, in data set [9], the Kp was 0.21. In addition, the concentration amounted to 91 nM with Cerebrospinal fluid, 1200 nM in the data set with Brain and 6020 nM with Plasma. Besides, the Papp in data set [3] amounted to 35 ×10⁻⁶ cm/s. Moreover, the %max in data set [1] was 93%. The Activity in data set [2] amounted to 121 nM.

Consider `COc1c(C(=O)N[C@H]2CCCC[C@@H]2O)cc(Cc2ccc(SC)nc2)c2ccccc12`, for which the %max in data set [1] came to 76%. Also, in [2], the Activity stood at 170 nM.

Consider `CC(=O)Oc1c(C(=O)N[C@H]2CCCC[C@@H]2O)cc(Cc2ccc(Cl)nc2)c2ccccc12`, for which the %max in data set [1] turned out to be 18%. Besides, the Activity in data set [2] was greater than 10000 nM.

As to `COc1c(C(=O)N[C@H]2CCCC[C@@H]2O)cc(Cc2ccc(-c3cnn(C)c3)nc2)c2ccccc12`, the fraction unbound in data set [7] was 0.001. Besides, the Kp in [9] turned out to be 0.06. The values for the concentration in the data set with Brain and with Plasma were 1600 nM and 29000 nM, respectively. In data set [3], the apparent permeability coefficient (Papp) amounted to 27 ×10⁻⁶ cm/s. In addition, the %max in data set [1] was 77%. The Activity in [2] is 17 nM. Also, the results for the Ratio in [4] and in data set [5] were 1.4 and 1.1, respectively.

Take `COc1c(C(=O)N[C@H]2CCCC[C@@H]2O)cc(CN2CCN(c3cnn(C)c3)CC2)c2ccccc12`: in data set [1], the %max is 83%. In data set [2], the Activity was determined as 3900 nM.

As for `O=C(N[C@H]1CCCC[C@@H]1O)c1cc(Cc2ccc(Cl)nc2)c2ccccc2c1O`, the %max in data set [1] was found to be 35%. Moreover, the Activity in data set [2] is 9100 nM.

As to `CCOc1c(C(=O)N[C@H]2CCCC[C@@H]2O)cc(Cc2ccc(Cl)nc2)c2ccccc12`, in data set [1], the %max is 37%. The Activity in data set [2] was 980 nM.

As for `COc1c(C(=O)N[C@H]2CCCC[C@@H]2O)cc(Cc2ccc(-n3cccn3)nc2)c2ccccc12`, in [7], the fraction unbound is 0.014. Besides, the values for the Ratio in [8], in [4] and in data set [5] were 0.34, 3.2 and 1.7, respectively. In addition, the Kp in data set [9] stood at 0.17. In addition, the concentration came to 8.7 nM with Cerebrospinal fluid, 370 nM in the data set with Brain and 2100 nM in the data set on Plasma. Further, the apparent permeability (Papp) in data set [3] stood at 31 ×10⁻⁶ cm/s. Moreover, the %max in data set [1] worked out at 83%. Besides, the Activity in data set [2] was found to be 87 nM.

As to `COc1c(C(=O)N[C@H]2CCCC[C@@H]2O)cc(Cc2ccc(-c3cccnc3)nc2)c2ccccc12`, the fold change (FC) in [6] was 10. Moreover, in [7], the fraction unbound is 0.006. For the same compound, the Ratio in data set [8] is 0.38; in data set [4], 1.5; in data set [5], 0.9. The Kp in data set [9] turned out to be 0.2. The concentration in the data set on Cerebrospinal fluid stood at 11 nM; in the data set on Brain, 860 nM; in the data set with Plasma it was 4900 nM. In addition, the Papp in data set [3] stood at 28 ×10⁻⁶ cm/s. The %max in data set [1] came to 73%. In addition, the Activity in [2] worked out at 24 nM.

Turning to `COc1c(C(=O)N[C@H]2CCCC[C@@H]2O)cc(Cc2ccc(Cl)nc2)c2ccccc12`, the fraction unbound in [7] is 0.1. The Ratio in data set [8] is less than 0.1; in data set [4] it was 1.9; in [5] it was 1.3. Besides, in [9], the Kp was 0.22. Also, the concentration was found to be 5 nM in the data set with Cerebrospinal fluid, 420 nM in the data set on Brain and 2060 nM with Plasma. Further, the apparent permeability (Papp) in [3] was determined as 32 ×10⁻⁶ cm/s. In addition, the %max in data set [1] came out at 74%. Further, the Activity in [2] stood at 260 nM.

Consider `CCc1ccc(Cc2cc(C(=O)N[C@H]3CCCC[C@@H]3O)c(OC)c3ccccc23)cn1`, for which the %max in [1] came out at 73%. For the same compound, in [2], the Activity came out at 190 nM.

As for `COc1ccc(Cc2cc(C(=O)O)c(OC)c3ccccc23)cc1`, the Activity in [2] amounted to 3330 nM.

With `CCc1c(C(=O)N[C@H]2CCCC[C@@H]2O)cc(Cc2ccc(Cl)nc2)c2ccccc12`, the %max in data set [1] was 47%. Further, the Activity in data set [2] was 7400 nM.

`C=CCOc1c(C(=O)N[C@H]2CCCC[C@@H]2O)cc(Cc2ccc(Cl)nc2)c2ccccc12`: in data set [1], the %max is 68%. Further, the Activity in data set [2] was 1100 nM.

Take `N#CC1(c2ccccn2)CCN(Cc2cc(C(=O)N[C@H]3CCCC[C@@H]3O)c(=O)n3ccccc23)CC1`: the Papp in data set [3] was 29 ×10⁻⁶ cm/s. Moreover, the Ratio in data set [4] is given as 21.1; in data set [5], 11.1.

For `COc1c(C(=O)O)cc(CN2CCC(C#N)(c3ccccn3)CC2)c2ccccc12`, in [2], the Activity was found to be 5400 nM.

The term Papp denotes the rate of passage across a membrane or cell layer, normalised by area and donor concentration.
